Compounds with a hit are over-represented: about 3.7% of the library has one in this group of screens.
PGE2 EP2 inh – human EP2 receptor antagonists, primary screen, TR-FRET cAMP, C6 glioma cells; Prostaglandin E2 receptor EP2 subtype (Homo sapiens), P43116; C6 glioma cells expressing human EP2; cells stimulated with saturating PGE2; inhibition, % at 25 µM; 0.52% of 260,000 active;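 active = percent inhibition above 40 after rounding to a whole number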;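 note: rat C6 glioma host cells with rolipram phosphodiesterase inhibitor present; the protocol text gives 20 µM as final concentration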
Target sequence (P43116 whole entry, looked up): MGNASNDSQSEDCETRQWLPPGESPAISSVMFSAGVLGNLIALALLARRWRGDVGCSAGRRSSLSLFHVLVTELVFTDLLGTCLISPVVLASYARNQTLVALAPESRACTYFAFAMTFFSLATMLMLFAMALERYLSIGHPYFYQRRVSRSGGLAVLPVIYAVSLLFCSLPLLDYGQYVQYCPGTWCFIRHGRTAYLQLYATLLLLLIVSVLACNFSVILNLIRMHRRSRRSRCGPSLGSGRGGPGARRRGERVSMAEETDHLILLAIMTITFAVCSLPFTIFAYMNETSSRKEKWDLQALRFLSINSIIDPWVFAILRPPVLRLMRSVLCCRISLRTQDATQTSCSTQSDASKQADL
OX1R antag-1 – OX1R (HCRTR1) antagonists, primary screen, fluorescence, CHO/OX1R cells, Fluo-8 calcium, orexin A. AID 434989, 2010. inhibition, % at 5 µM. Fluo-8 calcium fluorescence. 0.43% of 330,000 active. Orexin/Hypocretin receptor type 1 (Homo sapiens), O43613;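 active = inhibition above its plate's threshold, mean inhibition of all tested compounds on the plate plus 3 SD, cut at about 37% in these data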
EP2 mod – EP2 receptor modulators, cAMP readout, primary screen, cell-based, HTRF cAMP, PGE2 stimulation; 0.83% of 260,000 active; induction, % at 25 µM; Prostaglandin E2 receptor EP2 subtype (Homo sapiens), P43116; EP2-expressing cells, cAMP HTRF FRET, PGE2 co-stimulation;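 active = compounds whose cAMP rise, as percent of the full-agonist control response, exceeds 60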;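 note: rat C6 glioma line stably carrying human EP2 under a CMV promoter; the protocol text gives 20 µM as final concentration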
GPR7 antagonist – GPR7 receptor antagonists, primary screen, cell-based, fluorescence, single concentration | GPR7-expressing cells, fluorescence antagonist assay | inhibition, % at 4.4 µM | 1.1% of 290,000 active | AID 1861, 2009; in the data active = inhibition above about 16%, passing the limit was not always enough;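 note: cells stimulated with the agonist NPW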
Target sequence (P48145 whole entry, looked up): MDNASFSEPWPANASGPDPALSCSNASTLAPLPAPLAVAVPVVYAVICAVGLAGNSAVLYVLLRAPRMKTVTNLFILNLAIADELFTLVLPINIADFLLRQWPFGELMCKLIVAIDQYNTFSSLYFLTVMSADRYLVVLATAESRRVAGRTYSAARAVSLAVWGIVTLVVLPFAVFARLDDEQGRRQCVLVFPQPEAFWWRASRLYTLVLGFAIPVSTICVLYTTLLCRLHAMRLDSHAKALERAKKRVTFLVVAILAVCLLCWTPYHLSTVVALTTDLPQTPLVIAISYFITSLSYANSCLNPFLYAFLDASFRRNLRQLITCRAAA
CHO parental Ca – ATP-evoked calcium signal inhibitors, parental CHO, primary screen, counter-screen for OX1R antagonist project, cell-based, fluorescence, Fluo-8 calcium dye; inhibition, % at 5.6 µM; 0.63% of 330,000 active; parental CHO-K1, ATP-induced calcium, Fluo-8 fluorescence;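 active = inhibition above that plate's mean sample inhibition plus 3 SD, cut at about 26% in these data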
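Test system: untransfected parental CHO cell line. Compound: one dose, 5.6 µM nominal. Detection: intracellular calcium via Fluo-8 no-wash fluorescent dye. Measure: % inhibition. Benchmarks: ATP-challenged DMSO wells low, unchallenged DMSO wells high.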
OX1R antag-2 – antagonists of human orexin 1 receptor (OX1R); Orexin/Hypocretin receptor type 1 (Homo sapiens), O43613; OX1R-expressing cells, FRET antagonist read-out; inhibition, % at 6.6 µM; 1.8% of 330,000 active; in the data active = inhibition mostly above about 38%, no sharp cut-off; inactive = mostly below about 40%
Each line names hits and unclear results; the compound was inactive in the other large screens.

Cc1ccc(Br)cc1S(=O)(=O)N1CCN(c2ccccc2)CC1	CHO parental Ca 36
COc1ccc(NC(=O)c2cc(-c3cc(Cl)ccc3O)n[nH]2)c(OC)c1	OX1R antag-2 42 (no result: PGE2 EP2 inh, EP2 mod)
CCO/C(C)=N/n1c2nc3ccccc3nc2c2c(=O)n(CC(C)C)c(C)nc21	OX1R antag-2 73.3
COc1ccc(-c2nn(-c3ccccc3)cc2C(=O)Nc2cccc(S(=O)(=O)NC3=NCCC3)c2)cc1	none (no result: PGE2 EP2 inh, EP2 mod, GPR7 antagonist)
Cc1ccc(N(C)S(=O)(=O)c2c(C)[nH]c(C)c2C(=O)N2CCCC2)cc1	none (no result: PGE2 EP2 inh, EP2 mod)
CCCCCC(=O)NC(CC(=O)OC)c1ccc2c(c1)OCO2 (centres undefined)	none
Cc1ncc(-c2ccncc2)c(C2CCN(C(=O)Cc3cccs3)CC2)n1	none (no result: PGE2 EP2 inh, OX1R antag-1, GPR7 antagonist, CHO parental Ca, OX1R antag-2)
CN(Cc1ccccc1)c1nc(-c2ccc([N+](=O)[O-])cc2)nc2ccccc12	EP2 mod 63.8
O=C(Nc1ccccc1F)c1ccc(CNS(=O)(=O)c2cccc(C(F)(F)F)c2)cc1	CHO parental Ca 69
c1ccc2nc3c(nc2c1)CCc1nonc1-3	OX1R antag-2 44
COc1ccc2[nH]c3c(Cl)ncnc3c2c1	none
CCCC(c1nnnn1CC1CCCO1)N1CCN(c2ccc(OC)cc2)CC1 (centres undefined)	none (no result: OX1R antag-1, GPR7 antagonist, CHO parental Ca, OX1R antag-2)
CCOC(=O)C(=O)Nc1nnc(C2CCCCC2)s1	none
COC(=O)c1cc2occc2n1Cc1c(F)cccc1Cl	EP2 mod 64.2 (no result: OX1R antag-1, CHO parental Ca, OX1R antag-2)
Cn1c(=S)[nH]c2c(c1=O)C(C)(C)Cc1ccccc1-2	none
O=C(Nc1ccc(-c2ccccc2)cc1)c1ccc2c(c1)S(=O)(=O)c1ccccc1C2=O	none (no result: EP2 mod, GPR7 antagonist)
CCN(CC)C(=O)Oc1cc(=O)n(C)c2ccccc12	none
COc1ccc(Cl)cc1C(=O)CSc1nnnn1C1CCCCC1	CHO parental Ca 52.4, OX1R antag-2 52.5
CCOc1ccccc1NC(=O)CNC(=O)Cc1ccccc1	none
CC(C)c1ccc(NS(=O)(=O)c2ccc(-n3cccn3)cc2)cc1	none (no result: PGE2 EP2 inh, EP2 mod)
CCCC(C)C(=O)Nc1ccccc1C(=O)OCC (centres undefined)	none
O=[N+]([O-])c1cccc(S(=O)(=O)NCCCN2CCOCC2)c1	none
Nc1nc(N)nc(-c2cc(Cl)ccc2Cl)n1	none (no result: EP2 mod, GPR7 antagonist)
O=C(Nc1ccccc1)C1=C(c2ccccc2)S(=O)(=O)CCS1(=O)=O	PGE2 EP2 inh 46 (no result: OX1R antag-1, CHO parental Ca, OX1R antag-2)
CCN(CC)C(=O)CSc1nc2sc(C)c(C)c2c(=O)[nH]1	none
CCC(C)/C(C)=N/Nc1ccc(S(N)(=O)=O)cc1[N+](=O)[O-] (centres undefined)	OX1R antag-2 76.3
CCOC(=O)C1(Cc2ccc(OC)cc2)CCN(C(=O)C2CC(=O)N(C3CC3)C2)CC1 (centres undefined)	none
Cn1cc(SCC(=O)NCc2ccc3c(c2)OCO3)c2ccccc21	OX1R antag-2 41.3
CN(CC(=O)N1CCN(Cc2ccccc2)CC1)C(=O)Cc1ccc(Cl)c(Cl)c1	none (no result: PGE2 EP2 inh, EP2 mod, GPR7 antagonist)
C/C(N)=C(/C#N)C(=O)CSc1nc2cc(Cl)ccc2s1	OX1R antag-2 56
CCOC(=O)c1sc(NC(=O)Nc2ccccc2)cc1C	OX1R antag-2 61.3
CNc1nnc(Sc2ncccc2[N+](=O)[O-])s1	OX1R antag-2 47.5
O=C1CN(C(=O)COC(=O)c2ccc([N+](=O)[O-])o2)c2ccccc2N1	OX1R antag-2 34.2 (no result: PGE2 EP2 inh, EP2 mod, GPR7 antagonist)
Cc1cccc(N(CC(O)CON=C2c3ccccc3-c3ccccc32)S(C)(=O)=O)c1 (centres undefined)	OX1R antag-2 63
O=C(CSc1cccs1)Nc1cccc2ccccc12	none
CCN(Cc1ccccc1)C(=O)/C=C/c1ccccc1[N+](=O)[O-]	none (no result: OX1R antag-1, CHO parental Ca, OX1R antag-2)
CCc1ccccc1NC(=O)CSc1nc2cc3c(cc2cc1C)OCO3	none (no result: OX1R antag-1, GPR7 antagonist, CHO parental Ca, OX1R antag-2)
Cc1cc(C)nc(SCc2nc(N)nc(-c3ccccc3O)n2)n1	OX1R antag-2 55
CCN(C(=O)COC(=O)c1cccnc1SC)C1CCCCC1	OX1R antag-2 57.2 (no result: PGE2 EP2 inh, EP2 mod, GPR7 antagonist)
CCCc1ccc(C(=O)CCC(=O)O)cc1	none
Cc1ccc(NC(=O)C2(NC(=O)c3ccccn3)CCCCC2)cc1Br	OX1R antag-2 68
COc1cc(/C=C/c2nc3ccc([N+](=O)[O-])cc3s2)ccc1OCC(=O)O	EP2 mod 85
O=C(CN1C(=O)S/C(=C/c2ccccn2)C1=O)N1CCOCC1	OX1R antag-2 55.0 (no result: PGE2 EP2 inh, EP2 mod)
CC(C)CC1NC(=O)c2ccccc2-n2c1nc1cc(F)ccc1c2=O (centres undefined)	none (no result: PGE2 EP2 inh, EP2 mod, GPR7 antagonist)
COc1ccc(CNC(=O)c2ccc(CS(=O)Cc3ccc(Cl)cc3)o2)cc1 (centres undefined)	none (no result: PGE2 EP2 inh, EP2 mod)
CCOC(=O)c1c(CCl)nc2ccccc2c1-c1ccccc1	EP2 mod 87
Cc1c(C(=O)O)cccc1-c1ccc(/C=C2\SC(=O)NC2=O)o1	OX1R antag-2 56 (no result: PGE2 EP2 inh, EP2 mod)
COc1cc(O)c(CC=C(C)C)c(O)c1C(=O)CCc1ccc(O)cc1	PGE2 EP2 inh 76, CHO parental Ca 39 (no result: GPR7 antagonist)
COc1ccc(Oc2nc3c(c(=O)n(C)c(=O)n3C)n2Cc2cccc(OC)c2)cc1	none (no result: EP2 mod)
Cc1ccc(SCCNC(=S)Nc2cc(C)cc(C)c2)cc1	none
COc1ccc(CNC(=O)C(c2ccncc2)N(C(=O)Cc2cccs2)c2cccc(C)c2)cc1 (centres undefined)	none
CC(=O)Nc1ccc(NS(=O)(=O)c2ccc(-c3cnc(C4CC4)o3)cc2)cc1	none (no result: PGE2 EP2 inh, EP2 mod)
C[C@H](CO)N1C[C@H](C)[C@@H](CN(C)C(=O)Nc2ccc(C(F)(F)F)cc2)Oc2c(NC(=O)Nc3ccc(C(F)(F)F)cc3)cccc2C1=O	CHO parental Ca 41 (no result: PGE2 EP2 inh, EP2 mod, GPR7 antagonist)
ClCc1c2ccccc2cc2ccccc12	none (no result: PGE2 EP2 inh, EP2 mod, GPR7 antagonist)
CC1=C(C(=O)Nc2ccc(Cl)cc2)C(c2cccs2)n2nnnc2N1 (centres undefined)	GPR7 antagonist 20
CN(C)c1cccc(C(=O)OCC(=O)Nc2ccccc2-c2ccccc2)c1	none
CCN(CC)C(=O)COC(=O)c1ccc(C)c(NC(=O)c2ccco2)c1	none
CCc1nc(N(CC)CC)c2oc3ccccc3c2n1	EP2 mod 61.4
Oc1ccccc1-c1cc(-c2ccc3c(c2)OCCO3)n[nH]1	OX1R antag-2 59 (no result: PGE2 EP2 inh)
Cc1cc(NC(=O)COC(=O)C2CCC(=O)N2)c([N+](=O)[O-])cc1C (centres undefined)	OX1R antag-2 61
CCOc1ccc(-n2ccc(=O)c(C(=O)Nc3ccc(S(=O)(=O)Nc4ncccn4)cc3)n2)cc1	none (no result: PGE2 EP2 inh, EP2 mod)
O=C(O)c1ccccc1C(=O)Nc1ccccc1	none
COc1cc(/C=C2/SC(N)=NC2=O)ccc1Oc1ccc([N+](=O)[O-])cc1[N+](=O)[O-]	none
CC1(C)CC(=O)C=C(NC2CCCCCC2)C1	GPR7 antagonist 15
CCOC(=O)c1c(NC(=O)c2cccs2)sc2c1CCC2	PGE2 EP2 inh 76 (no result: EP2 mod, GPR7 antagonist)
COc1cc(OC)cc(C(=O)N[C@H](C(=O)OCc2cc(=O)oc3cc(C)ccc23)C(C)C)c1	none

Screens: PubChem, several laboratories
